# Hits are enriched below; roughly 4.8% of the tested compounds scored in any of these assays.
# SKKanGAS inh: blocks kanamycin growth of S. pyogenes SKKanGAS strain; BacTiter-Glo, 6 h; inhibition, % at 7.5 µM; 300,000 tested, 1.3% active; AID 1662;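 active = mean replicate score, as percent of positive control median, at least 50; inconclusive = mean below 50 but one replicate at or above 50; inactive = mean and every replicate below 50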;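 also: strain carries kanamycin resistance gene driven by streptokinase promoter and grows in 40 µg/ml kanamycin; loss of luminescence reflects streptokinase promoter inhibition or plain growth inhibition; 0% = median of DMSO wells and 100% = positive control at its reference dose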
# Mdm2 MdmX PPI: disrupts the human Mdm2-MdmX interaction. O15151+Q00987. 330,000 tested, 3% active. SaOS-2 split-luciferase Mdm2/MdmX complementation, luminescence. inhibition, % at 8 µM;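 active = inhibition of at least 50% at 8 µM in the primary screen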
# CSC inhib: cancer stem cell inhibition. inhibition, % at 7.5 µM. 300,000 tested, 1.1% active. cancer stem cell-like cells viability, luminescence. AID 2717; in the data active = inhibition above about 75%; inconclusive = no clear call, values can overlap the other calls; tested in HMLE shEcad cells
# Beta cell apopt: beta cell apoptosis inhibition. 300,000 tested, 0.8% active. protection from apoptosis, % (test concentration not listed). INS-1E cytokine-induced death, ATP luminescence, 48 h; percent of positive-control rescue, neutral wells zero;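 active = Every replicate reaches about 75%, or at least half do and their mean reaches it too, limit read from the data; inconclusive = At least half of replicates reach the limit but their mean does not; inactive = Under half of replicates reach the limit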;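 also: 0% = cytokine-treated negative control wells and 100% = positive control rescue; higher means more ATP so stronger rescue from cytokine killing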
# XBP1 UPR activ: adaptive UPR (XBP1) activation | 330,000 tested, 0.33% active | activation, % at 20 µM | CHO-XBP1 luciferase reporter, IRE1-XBP1 UPR activation, luminescence; percent of tunicamycin response, DMSO as zero;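 active = versus positive control, 20 µM dose yields 30% or more activation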;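 also: 100% = tunicamycin at 10 µg/mL and 0% = DMSO only wells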
#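 incubation = overnight seeding at 37 °C, 6 h compound treatment at 37 °C | assay system = CHO-XBP1 cells stably carrying IRE1-XBP1-driven luciferase reporter | input = 1000 cells per well | detection = luciferase luminescence | dosing = single point, 20 µM final compound, 1% DMSO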
# CHOP UPR activ: apoptotic UPR (CHOP) activation; CHO-CHOP luciferase reporter, luminescence; percent of tunicamycin response over DMSO baseline; activation, % at 10 µM; 330,000 tested, 0.34% active; AID 449763;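 active = at 10 µM dose, activation of 40% or more, normalized to positive control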;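 also: 100% = tunicamycin at 10 µg/mL and 0% = DMSO alone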
#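 Evaluation: % reporter activation, DMSO baseline versus tunicamycin full activation; System: CHO-CHOP luciferase reporter cell line; Input: 500 cells/well; Incubation: 6 h compound treatment, 37 °C; Measured by: Steady-Glo luciferase luminescence; Dosing: one dose, 10 µM in 0.5% DMSO; Buffer or medium: F12 medium, 10% FBS; Benchmarks: positive tunicamycin 10 µg/mL, negative DMSO alone.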
# Mdm2 MdmX conf: confirmation of human Mdm2/MdmX interaction inhibitors | shares compounds with Mdm2 MdmX PPI | AID 489028 | 10,000 tested, 55% active | inhibition, % at 8 µM | Mdm2-MdmX binding, luminescent assay; in the data active = inhibition above about 40%
# FLuc counter: inhibits full-length luciferase, flagging false Mdm2/MdmX hits. shares compounds with Mdm2 MdmX PPI. SaOS-2 full-length luciferase counterscreen, luminescence. inhibition, % at 8 µM. 6,200 tested, 77% active;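 active = mean inhibition at 8 µM reaching about 37%, which flags the compound as non-specific, limit read from the data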;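 also: p53-null SaOS-2 cells with luciferase driven by a doxycycline-inducible promoter; compound on cells about two nights before reading with doxycycline added after day one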
# Starred values were filed as active, the others as inactive; ? = inconclusive; . = no result given.
SMILES,SKKanGAS inh,Mdm2 MdmX PPI,CSC inhib,Beta cell apopt,XBP1 UPR activ,CHOP UPR activ,Mdm2 MdmX conf,FLuc counter
COc1cc(-c2nc3ccccn3c2NCc2ccccc2)ccc1SC1CCCCC1,28,67*,21,16,-1,8,-12,.
COc1cc2c3nnc(-c4ccc(F)cc4)c-3cn(Cc3cccc(F)c3)c2cc1OC,.,89*,6,-2,-1,1,100*,50*
CCOC(=O)CSc1nc2c(c(=O)[nH]1)C(C)(CC)Cc1ccccc1-2 (stereo unspecified),9,57*,71,?,4,0,53*,54*
CCC(C)(C)NC(=O)CN(C(=O)CNS(=O)(=O)c1ccc(F)cc1)c1ccc2c(c1)OCCO2,-1,17,-8,-5,4,0,.,.
Cc1ccc(C(=O)CC(=O)c2cccc(F)c2)c(O)c1,35,43,4,12,11,21,.,.
O=C(NCCc1nnc2ccc(NCCCN3CCOCC3)nn12)c1ccccc1F,5,9,-16,-3,1,3,.,.
COc1ccc(C(=O)Nc2ncccc2C)cc1S(=O)(=O)N1CCCc2ccccc21,18,8,3,0,-2,-1,.,.
COc1ccc(Sc2nnc(-c3ccccc3)cc2C#N)cc1,2,26,6,5,-2,0,.,.
Cc1cccc(NC(=O)CCN2CCC(C)CC2)c1,4,12,-10,-2,-1,2,.,.
COc1ccc(-c2cc(C)no2)cc1S(=O)(=O)N(C)c1ccc(C)cc1,11,63*,61,16,-1,-1,50*,60*
CC(C)(C)c1csc(NNC(=O)c2ccc(Br)cc2)n1,61*,64*,61,18,1,4,22,.
Cc1ccc(Cl)cc1N1CCN(S(=O)(=O)c2c(C)[nH]c(C)c2C(=O)N2CCCCC2)CC1,2,12,-10,2,-4,-2,.,.
COc1ccc(C(CCN2CCCC2)c2c(OC)cc(OC)c3c(-c4ccccc4)cc(=O)oc23)cc1 (stereo unspecified),20,38,3,4,9,0,.,.
O=C1CN(C(=O)N[C@@H](Cc2ccccc2)C(=O)N[C@@H](Cc2ccccc2)C(=O)O)c2ccccc2N1,-5,-27,-8,.,1,-2,.,.
COc1ccc(-c2c([C@H]3[C@H]4C=CC[C@@H](C)[C@@H]4C(=O)N3Cc3ccccc3)ccc3ccccc23)cc1OC,22,71*,45,33,4,2,20,.
O=C(CSc1ccc(Cl)cc1)OCC(=O)N1CCN(c2ccccc2)CC1,.,7,.,.,2,6,.,.
CCN1CCN(c2cc(C)c3cc(NC(=O)c4ccc(C)c(C)c4)ccc3n2)CC1,2,67*,30,3,6,3,16,.
CC(C)CC(c1nnnn1CC1CCCO1)N1CCN(c2cccc(Cl)c2)CC1 (stereo unspecified),-1,2,65,-5,-5,1,.,.
CSc1ccc(CCNC(=O)c2cccc3c2C(=O)N(C2CCCCC2)C3)cc1,21,39,-9,-2,-5,1,.,.
CS(=O)(=O)N(CC(=O)Nc1ccc(CC#N)cc1)c1ccc(C23CC4CC(CC(C4)C2)C3)cc1,25,64*,38,88*,9,16,-5,.
COc1ccc(-c2cn[nH]c2-c2ccc(OCc3ccccc3)cc2O)cc1,75*,78*,102*,-11,1,-1,77*,55*
O=C(O)CSCC(=O)Nc1ccccc1SCCS(=O)(=O)c1ccc(Cl)cc1,3,.,1,1,.,.,.,.
CCOc1ccc(S(=O)(=O)N2CCCCC2)cc1NC(=O)CC1OC(=O)c2ccccc21 (stereo unspecified),-3,12,-3,.,-1,1,.,.
Cc1cccc(/C=C/c2onc(C)c2[N+](=O)[O-])n1,-5,100*,51,-7,-3,37,71*,22
O=C(c1ccc(S(=O)(=O)c2ccccc2Cl)c([N+](=O)[O-])c1)N1CCN(Cc2ccccc2)CC1,-4,84*,12,0,-1,6,75*,30
SMILES,SKKanGAS inh,Mdm2 MdmX PPI,CSC inhib,Beta cell apopt,XBP1 UPR activ,CHOP UPR activ,Mdm2 MdmX conf,FLuc counter
Cc1ccc(C(C)C)c(OCC#CCN2CCOCC2)c1,9,25,.,.,-1,1,.,.
COc1ccc(-c2cc(C)no2)cc1S(=O)(=O)NCC1CCN(Cc2cc(C)ccc2C)CC1,5,61*,14,-6,-2,2,22,.
Cc1ccc2[nH]c3c(=O)n(CC(=O)NCCCN4CCN(c5ccc(F)cc5)CC4)ncc3c2c1,5,69*,-16,-1,-3,3,36,.
CCOc1ccc(NC(=NCc2ccc3c(c2)OCO3)SC2CC(=O)N(c3ccc(C(=O)O)cc3)C2=O)cc1 (stereo unspecified),33,13,-8,-5,-1,7,.,.
N/C(=N\OC(=O)c1ccc(=O)n(Cc2ccc(Cl)cc2)c1)c1ccccn1,8,67*,1,0,-1,3,34,.
Cc1ccc(NS(=O)(=O)c2ccc(-c3cnc(C4CC4)o3)cc2)c(C)c1,3,77*,?,21,5,3,56*,95*
CCOc1ccc(/C=N/NC(=S)Nc2c(C)cccc2C)cc1,11,52*,6,4,-1,0,15,.
COc1cccc2c1C(=O)c1c(O)c3c(c(O)c1C2=O)C[C@@](O)(C(=O)CO)C[C@@H]3O[C@H]1C[C@H](N)[C@H](O)[C@H](C)O1,107*,99*,43,32,-5,-3,99*,0
Cc1ccc(S(=O)(=O)Nc2ccc(O)c(Sc3ncn[nH]3)c2)cc1,-6,17,4,.,-3,0,.,.
CS(=O)(=O)c1ccc(C(=O)OCC(=O)NC(=O)C2COc3ccccc3O2)cc1[N+](=O)[O-] (stereo unspecified),.,51*,11,-42,-4,0,26,.
COC(=O)c1sc(-c2ccccc2)cc1NC(=O)c1ccc(OC)cc1,-1,75*,24,16,6,0,6,.
O=C(NC1CCCCC1)c1ccc(-n2cncn2)c([N+](=O)[O-])c1,.,-11,-18,5,4,0,.,.
COc1ccc2c(c1)OC[C@H]1[C@H]2N2C(=O)c3cc(OC)c(OC)cc3NC(=O)[C@@]2(C)[C@H]1c1ccccc1,.,58*,4,12,-5,6,35,.
COc1ccccc1[C@@]1(C)ON(c2ccccc2C(F)(F)F)C1=O,.,89*,58,-9,-8,22,80*,32

# Assay outcomes: PubChem BioAssay, several laboratories
